Source: ChEMBL document CHEMBL3046951, “Volatile constituents from the leaves of Callicarpa japonica Thunb. and their antibacterial activities” (2004)

Tests used:
Format in all cases: functional
Bacillus cereus [1] = experiment: Antimicrobial activity against Bacillus cereus ATCC 11778 assessed as growth inhibition rate at 64.76 mg/l after 72 hr by spectrophotometry; settings: ATCC 11778, 72 h, read-out: GI
Summary of the method: (§1)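 Pure volatile compounds (purity >95%; one at 90%) were tested against B. cereus ATCC 11778. The strain was grown at 30 °C in nutrient broth for 24 h, then subcultured for 18 h. Optical density was read in a Bioscreen C every 24 h for 72 h, with 10% Tween 80 as the control.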

Escherichia coli [2] = experiment: Antimicrobial activity against Escherichia coli O157:H7 ATCC 43894 assessed as growth inhibition rate at 64.76 mg/l after 72 hr by spectrophotometry; settings: O157:H7 ATCC 43894, 72 h, read-out: GI
Summary of the method: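 Authentic volatiles (>95% purity; 2,4-heptadienal 90%) tested against 18 h subcultures. Growth media: E. coli O157:H7 and S. aureus in tryptic soy broth at 37 °C; L. monocytogenes in tryptic soy broth at 30 °C; V. parahaemolyticus in tryptic soy broth + 3% NaCl at 37 °C; S. typhimurium in nutrient broth at 30 °C. Bioscreen C OD every 24 h for 72 h versus 10% Tween 80 control.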

Staphylococcus aureus [3] = experiment: Antimicrobial activity against Staphylococcus aureus ATCC 25923 assessed as growth inhibition rate at 64.76 mg/l after 72 hr by spectrophotometry; settings: ATCC 25923, 72 h, read-out: GI
Vibrio parahaemolyticus [4] = experiment: Antimicrobial activity against Vibrio parahaemolyticus ATCC 33844 assessed as growth inhibition rate at 64.76 mg/l after 72 hr by spectrophotometry; settings: ATCC 33844, 72 h, read-out: GI
Listeria monocytogenes [5] = experiment: Antimicrobial activity against Listeria monocytogenes ATCC 19111 assessed as growth inhibition rate at 64.76 mg/l after 72 hr by spectrophotometry; settings: ATCC 19111, 72 h, read-out: GI
Summary of the method: (§2)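 L. monocytogenes was grown at 30 °C in tryptic soy broth, subcultured for 18 h, and exposed to pure volatile compounds (>95% purity). Growth was followed by Bioscreen C optical density every 24 h for 72 h against a 10% Tween 80 control.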

Salmonella typhimurium [6] = experiment: Antimicrobial activity against Salmonella enterica subsp. enterica serovar Typhimurium ATCC 14028 assessed as growth inhibition rate at 64.76 mg/l after 72 hr by spectrophotometry; settings: ATCC 14028, 72 h, read-out: GI
Vibrio parahaemolyticus [7] = experiment: Antimicrobial activity against Vibrio parahaemolyticus ATCC 33844 assessed as growth inhibition rate at 4.64 mg/l after 72 hr by spectrophotometry; settings: ATCC 33844, 72 h, read-out: GI
Salmonella typhimurium [8] = experiment: Antimicrobial activity against Salmonella enterica subsp. enterica serovar Typhimurium ATCC 14028 assessed as growth inhibition rate at 4.64 mg/l after 72 hr by spectrophotometry; settings: ATCC 14028, 72 h, read-out: GI
Summary of the method: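 Salmonella Typhimurium ATCC 14028 grown in nutrient broth at 30 °C, precultured 24 h, then subcultured 1:100 for 18 h before testing. Single volatile compounds (>95% pure) were added. OD was read every 24 h over 72 h in a Bioscreen C, with 10% Tween 80 as the comparison control.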

Listeria monocytogenes [9] = experiment: Antimicrobial activity against Listeria monocytogenes ATCC 19111 assessed as growth inhibition rate at 4.64 mg/l after 72 hr by spectrophotometry; settings: ATCC 19111, 72 h, read-out: GI; summary of the method: as §2
Staphylococcus aureus [10] = experiment: Antimicrobial activity against Staphylococcus aureus ATCC 25923 assessed as growth inhibition rate at 4.64 mg/l after 72 hr by spectrophotometry; settings: ATCC 25923, 72 h, read-out: GI
Escherichia coli [11] = experiment: Antimicrobial activity against Escherichia coli O157:H7 ATCC 43894 assessed as growth inhibition rate at 4.64 mg/l after 72 hr by spectrophotometry; settings: O157:H7 ATCC 43894, 72 h, read-out: GI
Bacillus cereus [12] = experiment: Antimicrobial activity against Bacillus cereus ATCC 11778 assessed as growth inhibition rate at 4.64 mg/l after 72 hr by spectrophotometry; settings: ATCC 11778, 72 h, read-out: GI; summary of the method: as §1

Row | Structure (SMILES) | inhibition of growth at 64.76 µg/mL (Bacillus cereus [1]) [%] | inhibition of growth at 64.76 µg/mL (Escherichia coli [2]) [%] | inhibition of growth at 64.76 µg/mL (Staphylococcus aureus [3]) [%] | inhibition of growth at 64.76 µg/mL (Vibrio parahaemolyticus [4]) [%] | inhibition of growth at 64.76 µg/mL (Listeria monocytogenes [5]) [%] | inhibition of growth at 64.76 µg/mL (Salmonella typhimurium [6]) [%] | inhibition of growth at 4.64 µg/mL (Vibrio parahaemolyticus [7]) [%] | inhibition of growth at 4.64 µg/mL (Salmonella typhimurium [8]) [%] | inhibition of growth at 4.64 µg/mL (Listeria monocytogenes [9]) [%] | inhibition of growth at 4.64 µg/mL (Staphylococcus aureus [10]) [%] | inhibition of growth at 4.64 µg/mL (Escherichia coli [11]) [%] | inhibition of growth at 4.64 µg/mL (Bacillus cereus [12]) [%]
1 | C/C1=C\CC/C(C)=C/CC(C)(C)/C=C/C1 [ALPHA-HUMULONE] | 40.1 | 4.6 | 6.6 | 15.7 | 13.9 | 6.9 | – | – | – | – | – | –
2 | C[C@@H]1CC[C@@H]2[C@@H]1[C@H]1[C@@H](CC[C@@]2(C)O)C1(C)C [GLOBULOL] | – | – | – | – | – | – | 0 | 0.8 | 6.3 | 8.3 | 0 | 1.9
